In ChEMBL document CHEMBL1145017, “Synthesis and in vivo antitumor activity of poly(l-glutamic acid) conjugates of 20S-camptothecin” (J Med Chem, 2003):
Values after ≈ are worked out from the molar mass of the structure shown.

Experiments:
[1] = system: Mus musculus; test: Maximum tolerated dose (MTD) in mice bearing s.c. B-16 Melanomas; format: functional
[2] = system: Mus musculus; test: Effect on in Vivo Growth of s.c. B-16 Melanomas in mice measured ad difference of average times for tumors to reach a volume of 500 mm**3 between treatment and control groups at dose of 35 mg/kg; format: functional
[3] = system: Mus musculus; test: Effect on in Vivo Growth of s.c. B-16 Melanomas in mice measured ad difference of average times for tumors to reach a volume of 500 mm**3 between treatment and control groups at dose of 48 mg/kg; format: functional
[4] = system: Mus musculus; test: Effect on in Vivo Growth of s.c. B-16 Melanomas in mice measured ad difference of average times for tumors to reach a volume of 500 mm**3 between treatment and control groups at dose of 60 mg/kg; format: functional
[5] = system: Mus musculus; test: Effect on in Vivo Growth of s.c. B-16 Melanomas in mice measured ad difference of average times for tumors to reach a volume of 500 mm**3 between treatment and control groups at dose of 75 mg/kg; format: functional
[6] = system: Mus musculus; test: Effect on in Vivo Growth of s.c. B-16 Melanomas in mice measured ad difference of average times for tumors to reach a volume of 500 mm**3 between treatment and control groups at dose of 41 mg/kg; format: functional
[7] = species: Mus musculus; test: Maximum tolerated dose (MTD) in mice; format: functional
[8] = Aqueous solubility was measured; format: physicochemical
Summary of the method: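 Conjugate dissolved in aqueous Na₂HPO₄ (0.1 M, pH 7.4) at 37 °C; solubility expressed as mg of conjugate per mL.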

[9] = system: Mus musculus; test: Effect on in Vivo Growth of s.c. HT-29 […] in mice measured ad difference of average times for tumors to reach a volume of 500 mm**3 between treatment and control groups at dose of 24 mg/kg; format: functional
Summary of the method: (§1)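 Athymic nude mice bearing human HT-29 colon or NCI-H460 lung carcinoma cells were given a single bolus ip injection, dosed as mg CPT equivalent/kg. Endpoint was TGD in days, the difference in mean time to reach 500 mm³ tumor volume between treated and control groups. Student's t-test vs vehicle.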

[10] = system: Mus musculus; test: Effect on in Vivo Growth of s.c. HT-29 […] in mice measured ad difference of average times for tumors to reach a volume of 500 mm**3 between treatment and control groups at dose of 28 mg/kg; format: functional; summary of the method: as §1
[11] = system: Mus musculus; test: Effect on in Vivo Growth of s.c. HT-29 […] in mice measured ad difference of average times for tumors to reach a volume of 500 mm**3 between treatment and control groups at dose of 20 mg/kg; format: functional
Summary of the method: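 Athymic nude mice bearing human HT-29 colon carcinoma cells got a single bolus ip injection of conjugate, dosed in mg CPT equivalent/kg. Tumor growth delay (days) is the difference in average time for tumors to reach 500 mm³ between treated and control groups. Significance was tested by Student's t-test against vehicle.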

For `CC[C@@]1(OC(=O)CCCOC(=O)CC[C@H](N)C(=O)O)C(=O)OCc2c1cc1n(c2=O)Cc2cc3ccccc3nc2-1`, the MTD [1] was ~35 (mg of CPT) kg-1 and the TGD [2] was 3 days.
For `CC[C@@]1(OC(=O)CNC(=O)CC[C@H](N)C(=O)O)C(=O)OCc2c1cc1n(c2=O)Cc2cc3ccccc3nc2-1`, the MTD [1] was ~40 (mg of CPT) kg-1 and the TGD [2] was 2 days.
In the case of `CC[C@@]1(OC(=O)CC[C@H](N)C(=O)O)C(=O)OCc2c1cc1n(c2=O)Cc2cc3ccccc3nc2-1`, the TGD [3] was 4 days and the MTD [1] was “>=48 (mg of CPT) kg-1”.
With `CC[C@@]1(OC(=O)CCCNC(=O)CC[C@H](N)C(=O)O)C(=O)OCc2c1cc1n(c2=O)Cc2cc3ccccc3nc2-1` the TGD [4] was 1 days and the MTD [1] was “>=60 (mg of CPT) kg-1”.
In the case of `CC[C@@]1(OC(=O)COC(=O)CC[C@H](N)C(=O)O)C(=O)OCc2c1cc1n(c2=O)Cc2cc3ccccc3nc2-1`, the TGD [5] was 4 days and the MTD [1] was “>=75 (mg of CPT) kg-1”.
For `CC[C@@]1(OC(=O)CCC(NC(=O)CC[C@H](N)C(=O)O)C(=O)O)C(=O)OCc2c1cc1n(c2=O)Cc2cc3ccccc3nc2-1` (stereo not given in full), the MTD [1] was “>=41 (mg of CPT) kg-1” and the TGD [6] was 1 days.
For `CC[C@@]1(OC(=O)CNC(=O)CNC(=O)CNC(=O)CC[C@H](N)C(=O)O)C(=O)OCc2c1cc1n(c2=O)Cc2cc3ccccc3nc2-1`, the MTD [7] was <34 (mg of CPT) kg-1, the solubility [8] was 33 mg/mL (≈ 50.9 mM) and the TGD [9] was 7 days.
With `CC[C@@]1(OC(=O)CNC(=O)CNC(=O)CC[C@H](N)C(=O)O)C(=O)OCc2c1cc1n(c2=O)Cc2cc3ccccc3nc2-1` the MTD [7] was “>=28 (mg of CPT) kg-1”, the solubility [8] was 34 mg/mL (≈ 57.5 mM) and the TGD [10] was 4 days.
With `CC[C@@]1(O)C(=O)OCc2c1cc1n(c2=O)Cc2cc3ccccc3nc2-1` [CAMPTOTHECIN] the MTD [7] was ~20 (mg of CPT) kg-1 and the TGD [11] was 17 days.
